For 57 compounds, activation and normalized cell count results are on record in PubChem BioAssay AID1296 (Columbia University Molecular Screening Center, 2008).

Hit rate of the full screen: of about 130,000 compounds, about 1,000 (0.77%) were called active. Not shown: some 1% with an inconclusive outcome.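 The calls were made as follows: active = activation at 2 µM above a set limit, confirmed on inspection of the cell images; inconclusive = above the set limit but not confirmed on image inspection; inactive = the rest.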 The entries come from a sample that favours actives as a whole.

The experiment can be described thus: activators of insulin promoter-driven GFP, primary screen, imaging, TRM-6 cells (human fetal islet line), eGFP reporter, cell count (AID 1296;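 as to activation: share of cells whose green reporter signal exceeds an intensity cutoff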). Particulars: at 2 µM; activation: stronger effect = higher value, plate-scaled: unstimulated 0, stimulated control 100; normalized cell count: measured here: cell count (toxicity). A digest of the protocol:
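test system = TRM-6 insulin promoter–eGFP reporter cells | benchmarks = stimulated versus unstimulated wells as plate controls | read-out basis = percent cells above green-intensity threshold, converted to percent activation versus plate controls | detection = fixed-cell fluorescence microscopy, eGFP plus Hoechst | incubation = tamoxifen pre-incubation 15 h overnight, then compound exposure 48 h at 37 °C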
As to `COc1cc(NS(=O)(=O)c2ccc(N=Cc3c(C)[nH]n(-c4ccccc4)c3=O)cc2)nc(OC)n1`, the activation was 3.7% (inactive) and the normalized cell count amounted to 98.8%.

For `Cc1cccc(C(=O)N2CCCN(C(=O)c3cccc(C)c3)CC2)c1`, the activation was 3.23% (inactive) and the normalized cell count came out at 110%.

Consider `Cc1ccc(C2CC2C(=O)NN)cc1` (centres undefined), for which the activation is 0% (inactive) and the normalized cell count amounted to 90.7%.

In the case of `Cc1ccc(O)c(-c2cc(C(=O)NCc3ccccc3)[nH]n2)c1`, the activation is -7.14% (inactive) and the normalized cell count was 81.6%.

In the case of `CCOc1nnc(C)c2c(C)n(-c3cccc(Cl)c3)nc12`, the activation is 162% (active) and the normalized cell count was 134%.

With `COCCCNCCOCCOc1ccc(Cl)cc1Br`, the activation is 6.67% (inactive) and the normalized cell count amounted to 166%.

Regarding `COc1ccc(OC)c(CNC(=O)c2cc(=O)[nH]c3ccc(S(=O)(=O)N4CCCC4)cc23)c1`, the activation was 0% (inactive) and the normalized cell count is 73.7%.

Turning to `Cc1cccc2cc(CN(Cc3cccs3)C(=S)NCc3ccco3)c(=O)[nH]c12`, the activation is -7.94% (inactive) and the normalized cell count was found to be 94.8%.

As to `CC(C)C[C@@H](N)c1nnc(SCC(=O)c2ccc(Cl)cc2)o1`, the activation was 533% (active) and the normalized cell count stood at 62.6%.

For `CC1Cc2ccccc2N1C(=O)CSc1nc2ccccc2o1` (centres undefined), the activation is 7.14% (inactive) and the normalized cell count turned out to be 87.7%.

Regarding `Cc1cccc(-n2cc(CN3CCN(C(=O)c4ncn[nH]4)CC3)c(-c3cccc(F)c3)n2)c1`, the activation was 0% (inactive) and the normalized cell count was 108%.

As for `CCC(=O)/C(=C(/O)c1ccccc1)c1nc2ccccc2[nH]1`, the activation was 0% (inactive) and the normalized cell count came out at 134%.

Turning to `COc1ccc(CC(=O)Nc2ccc(-c3nnc(-c4ccccc4)o3)cc2)cc1`, the activation is 6.45% (inactive) and the normalized cell count worked out at 115%.

Regarding `Cn1nc(-c2ccc(N3CCOCC3)c(NC(=O)c3ccccc3)c2)c2ccccc2c1=O`, the activation was 0% (inactive) and the normalized cell count was 95.6%.

As for `COc1ccc(CC(=O)NCc2nnc(SCC(=O)Nc3ncc(C)s3)n2C)cc1`, the activation was -5.56% (inactive) and the normalized cell count stood at 192%.

On to `O=C(CCc1[nH]c2ccccc2c1Sc1ccccc1)N(CCO)CCO`, for which the activation is -6.9% (inactive) and the normalized cell count stood at 121%.

In the case of `COc1ccc(N(C(=O)c2ccc(C)cc2)S(=O)(=O)c2cccs2)cc1`, the activation is 3.85% (inactive) and the normalized cell count stood at 171%.

For the compound `CCN(CC(=O)Nc1ccc(Cl)c(S(=O)(=O)N(C)C)c1)Cc1nc2ccccc2c(=O)[nH]1`, the activation is 8.33% (inactive) and the normalized cell count amounted to 83.9%.

On to `COc1ccc(-n2nc3c(c2NC(=O)c2ccc(N4C(=O)CCC4=O)cc2)CSC3)cc1`, for which the activation is -5.88% (inactive) and the normalized cell count was found to be 73.5%.

As for `Cc1cccc(C)c1OC(=O)CSc1nnc(-c2ccccc2)o1`, the activation is 487% (active) and the normalized cell count was determined as 75.9%.

`CN=C1S/C(=C\c2ccc(Sc3ccc(Cl)cc3)o2)C(=O)N1C`: the activation is -2.7% (inactive) and the normalized cell count turned out to be 43.5%.

On to `O=C(Nc1ccccc1)c1ccc2nsnc2c1`, for which the activation is 193% (active) and the normalized cell count was 111%.

As to `O=C(CSc1ncnc2scc(-c3ccccc3)c12)NCc1ccc2c(c1)OCO2`, the activation is 0% (inactive) and the normalized cell count worked out at 109%.

Regarding `Cc1ccc(-c2noc(CSc3nnc(-c4ccccc4)n3C)n2)cc1`, the activation is -8.33% (inactive) and the normalized cell count worked out at 65.9%.

Consider `CC1=NN(C(=O)Cc2ccc(C)cc2)C(O)(c2cccnc2)C1` (centres undefined), for which the activation was -5.41% (inactive) and the normalized cell count was 170%.

For the compound `CC1(C)C2CC=C(/C=N/NC(=O)c3ccc(Cl)cc3)C1C2` (centres undefined), the activation is -3.33% (inactive) and the normalized cell count worked out at 104%.

Take `Cc1cc(C)cc(NC(=O)c2cccc(NC(=O)C3C4CC5OC(=O)C3C5C4)c2)c1` (centres undefined): the activation was 76.7% (active) and the normalized cell count amounted to 85.6%.

For the compound `Cc1nc(CC(=O)NNS(=O)(=O)c2ccc(F)c(Cl)c2)cs1`, the activation was -7.69% (inactive) and the normalized cell count came out at 104%.

For the compound `O=C1OC(NC(=O)c2ccccc2)C(N2CCOCC2)=C1Cl` (centres undefined), the activation is 162% (active) and the normalized cell count worked out at 118%.

In the case of `O=C(COc1ccccc1)N1CCc2ccccc2C1`, the activation was 3.45% (inactive) and the normalized cell count turned out to be 131%.

In the case of `COc1ccc(-c2noc(CSc3ccc(C)cc3)n2)cc1`, the activation is 521% (active) and the normalized cell count was 77.9%.

On to `COC(=O)c1cc(OC)c(OC)cc1NC(=O)CSc1ccc(C)cc1`, for which the activation is 3.33% (inactive) and the normalized cell count came to 108%.

Regarding `CCN(CC)C(=O)CSc1ncnc2c1cnn2-c1ccccc1`, the activation is 392% (inactive) and the normalized cell count is 43.6%.

Take `COc1ccc(CS(=O)/C(Cl)=C(/Cl)C(=O)Nc2ccc(OC)nc2)cc1` (centres undefined): the activation was 669% (active) and the normalized cell count amounted to 10.6%.

On to `O=C(CSc1nnc(-c2c[nH]c3ccccc23)o1)c1ccccc1`, for which the activation was 0% (inactive) and the normalized cell count is 133%.

With `Cc1cc(C(=O)OCC(=O)Nc2nnc(C(C)C)s2)c2ccccc2n1`, the activation is 0% (inactive) and the normalized cell count was 93.8%.

For `CC(C)CNC(=S)Nc1ccc(F)cc1`, the activation was -6.9% (inactive) and the normalized cell count came out at 136%.

As for `CN(CC(=O)NC1CCCC1)S(=O)(=O)c1cnc[nH]1`, the activation was -7.14% (inactive) and the normalized cell count amounted to 85%.

For `CN(c1ccccc1)c1ccc(/C=c2\s/c(=C(/C#N)C(=O)C(C)(C)C)n(Cc3ccco3)c2=O)cc1`, the activation is 178% (active) and the normalized cell count amounted to 74.1%.

With `Cc1ccc2cc3cc(C(=O)N4CCCCCC4)oc3nc2c1`, the activation is 183% (active) and the normalized cell count was found to be 233%.

Consider `COC(=O)Cc1c(O)ccn(Cc2cccc(C(F)(F)F)c2)c1=O`, for which the activation was 2.86% (inactive) and the normalized cell count stood at 159%.

In the case of `COc1ccccc1-c1nc(SC)n[nH]1`, the activation was -5.26% (inactive) and the normalized cell count amounted to 131%.

For `COC(=O)c1cc(C(=O)CSc2nc(C)cc(C)n2)ccc1O`, the activation is -5.56% (inactive) and the normalized cell count was 111%.

As for `CCCCOc1ccc(C(=O)NN2CCN(C)CC2)cc1`, the activation was 0% (inactive) and the normalized cell count worked out at 149%.

As to `CC(C)(C)NCCCOc1ccc(Cl)cc1C(C)(C)C`, the activation was 108% (inactive) and the normalized cell count was found to be 74%.

Turning to `O=C(CSc1nc2ccccc2o1)N1c2ccccc2Sc2ccc(Cl)cc21`, the activation was -4.44% (inactive) and the normalized cell count stood at 77.2%.

As for `Cc1ccc2c(Cl)c(C(=O)NCCCn3ccnc3)sc2c1`, the activation is 352% (inactive) and the normalized cell count is 42%.

`Cc1nn(-c2ccccc2)c(C)c1/C=C/C(=O)OC(C)C(N)=O` (centres undefined): the activation is -68.8% (inactive) and the normalized cell count was found to be 181%.

In the case of `COc1cc(/C=C/C(=O)OCC(=O)Nc2cccc(Oc3ccccc3)c2)ccc1O`, the activation was 3.57% (inactive) and the normalized cell count came out at 105%.

In the case of `Cc1cc(C)cc(NC(=O)CSc2ccccc2)c1`, the activation was 525% (active) and the normalized cell count was found to be 53.5%.

With `Cc1nnc(SCC(=O)N2CCOCC2)[nH]c1=O`, the activation was 0% (inactive) and the normalized cell count came out at 145%.

On to `Cc1ccccc1C(OCCN(C)C)C1CCCCC1` (centres undefined), for which the activation was -9.38% (inactive) and the normalized cell count worked out at 72.9%.

`COc1ccc(OCC(=O)N2CCN(C(=O)c3cccs3)CC2)cc1`: the activation is 9.09% (inactive) and the normalized cell count came to 125%.

`CCCOCC(O)CC(CC)C(=O)NNC(=S)Nc1ccccc1` (centres undefined): the activation is 0% (inactive) and the normalized cell count worked out at 106%.

On to `CSc1ccccc1NC(=O)Cc1ccc(Br)cc1`, for which the activation was -3.85% (inactive) and the normalized cell count is 70.6%.

For the compound `N#Cc1ccc(Oc2cc(C(F)(F)F)nc(-c3ccccn3)n2)cc1`, the activation is -9.09% (inactive) and the normalized cell count came to 91.7%.

Take `CCNc1nc(NC(C)C)nc(N2CC(=O)N(CC(=O)OCC)C2=N)n1`: the activation is 344% (active) and the normalized cell count stood at 69.4%.
